ChEMBL document CHEMBL4393712, “Discovery of chalcone-modified estradiol analogs as antitumour agents that Inhibit tumour angiogenesis and epithelial to mesenchymal transition” (Eur J Med Chem, 2019)
The source made the active and inactive calls. No cut-off for these calls is given here.

Key:
HUVEC [1] = test: Reduction in VEGFR expression in HUVEC at 2 to 10 uM after 48 hrs by Western blot analysis; type: functional, cell-based; settings: Homo sapiens
Method in brief: (§1)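 HUVECs grown in RPMI 1640 with 10% FBS, 37 °C, 5% CO2; treated with no drug, 2 or 10 µM for 48 h. Lysed in RIPA with protease/phosphatase inhibitors on ice 30 min, protein by BCA, 8% SDS-PAGE, PVDF transfer, milk block, primary antibody overnight 4 °C, secondary 2 h RT; ECL detection, densitometry. Probed VEGF-R, FAK, p-FAK, SHC.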

MCF7 [2] = test: Inhibition of epithelial-mesenchymal transition in human MCF7 cells assessed as increase in E-cadherin expression level at 2 to 10 uM after 48 hrs by Western blot analysis; type: functional, cell-based
Method in brief: (§2)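 MCF-7 cells in RPMI 1640 with 10% FBS, 37 °C, 5% CO2, exposed to no drug, 2 or 10 µM for 48 h. RIPA lysates, BCA quantitation, 8% SDS-PAGE, PVDF transfer, primary antibodies overnight 4 °C, secondary 2 h RT, ECL and densitometry for ZO-1, E-cadherin, N-cadherin, vimentin. Mean ± SD of 3 independent tests.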

MCF7 [3] = test: Antimigratory activity against human MCF7 cells at 2 to 10 uM measured after 24 hrs by transwell assay; type: functional, cell-based
Method in brief: (§3)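 Cells seeded on upper side of polycarbonate transwell filters in serum-free medium, drug at 0, 2 or 10 µM; complete serum-containing medium in lower chamber as chemoattractant. After 24 h migrated cells fixed in 4% paraformaldehyde 20 min, crystal violet stained 20 min, imaged and counted. Three independent experiments.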

MGC-803 [4] = test: Antitumour activity against human MGC803 cells assessed as cell growth inhibition measured after 72 hrs by SRB assay; type: functional, cell-based; settings: MGC-803, 72 h
Method in brief: (§4)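 Exponentially growing cells trypsinized, seeded at 5 × 10^4 cells/mL in 96-well plates, cultured overnight, then exposed to compounds for 72 h. Cells fixed with 10% TCA 1 h, stained with SRB 15 min, dye dissolved in Tris-HCl, absorbance read; 50% growth-inhibitory concentration calculated.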

MGC-803 [5] = test: Cytotoxicity against human MGC803 cells assessed as reduction in cell viability measured after 48 to 72 hrs by MTT assay; type: cell-based
Method in brief: (§5)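 Cells seeded at 3 × 10^3 per well in 96-well plates, incubated overnight, then given fresh medium with a range of drug concentrations for 48 h or 72 h. MTT added (final 500 µg/mL) for 4 h, formazan dissolved in DMSO, absorbance at 570 nm; IC50 derived. Mean ± SD of 3 independent tests.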

HUVEC [6] = test: Cytotoxicity against HUVEC assessed as reduction in cell viability measured after 48 to 72 hrs by MTT assay; type: cell-based; settings: human; method in brief: as §5
SMMC-7721 = test: Antitumour activity against human SMMC7721 cells assessed as cell growth inhibition measured after 72 hrs by SRB assay; type: functional, cell-based; settings: SMMC-7721, 72 h; method in brief: as §4
HUVEC [7] = test: Antimigratory activity against HUVEC at 2 to 10 uM measured after 48 hrs by wound healing assay; type: functional, cell-based; settings: Homo sapiens
Method in brief: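 Cells seeded in 6-well plates, monolayer scratched with pipette tip, washed twice, kept in medium with 2% FBS. Gaps imaged, then drug added (0, 2 or 10 µM for HUVEC and MCF-7); gaps re-imaged after 48 h and migration rate calculated. Three independent experiments; one-way ANOVA.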

HUVEC [8] = test: Antimigratory activity against HUVEC at 2 to 10 uM measured after 24 hrs by transwell assay; type: functional, cell-based; settings: Homo sapiens; method in brief: as §3
[9] = Hepatotoxicity in nude mouse xenografted with human MCF7 cells assessed as slight increase in serum alkaline phosphatase level at 22.5 to 45 mg/kg/day, ip administered for 21 days by biochemical automatic analyzer; type: toxicity, organism-based; settings: in vivo, 504 h
[10] = Toxicity in nude mouse xenografted with human MCF7 cells assessed as liver edema at 22.5 to 45 mg/kg/day, ip administered for 21 days by HE staining analysis; type: organism-based; settings: in vivo, 504 h
[11] = Toxicity in nude mouse xenografted with human MCF7 cells assessed as effect on lung morphological changes at 22.5 to 45 mg/kg/day, ip administered for 21 days by HE staining analysis; type: organism-based; settings: in vivo, 504 h
[12] = Hepatotoxicity in nude mouse xenografted with human MCF7 cells assessed as slight increase in serum aspartate transaminase level at 22.5 to 45 mg/kg/day, ip administered for 21 days by automatic biochemical analyzer; type: toxicity, organism-based; settings: in vivo, 504 h
PC-3 = test: Cytotoxicity against human PC3 cells assessed as reduction in cell viability measured after 48 to 72 hrs by MTT assay; type: cell-based; method in brief: as §5
[13] = Toxicity in nude mouse xenografted with human MCF7 cells assessed as effect on kidney morphological changes at 22.5 to 45 mg/kg/day, ip administered for 21 days by HE staining analysis; type: organism-based; settings: in vivo, 504 h
HEK293 = test: Cytotoxicity against human HEK293 cells measured after 48 to 72 hrs by MTT assay; type: cell-based; method in brief: as §5
[14] = Solubility of the compound in water; type: physicochemical; settings: buffer
[15] = target: Focal adhesion kinase 1 (Homo sapiens) (UniProt Q05397); test: Reduction in FAK phosphorylation in HUVEC at 2 to 10 uM after 48 hrs by Western blot analysis; type: cell-based; method in brief: as §1
MCF7 [16] = test: Antitumour activity against human MCF7 cells xenografted in nude mouse assessed as decrease in tumour weight at 22.5 to 45 mg/kg/day, ip administered for 21 days; type: functional, organism-based
Method in brief: (§6)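 Nude mice (male/female, 4–6 weeks) injected subcutaneously in right forelimb with 5 × 10^7 MCF-7 cells in 200 µL saline; at mean tumour 100 mm3 randomized (n = 5/group): saline 0.2 mL/day, 22.5 or 45 mg/kg/day ip for 21 days. Body weight and tumour volume (length × width²/2) every other day; tumours weighed at day 21.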

MCF7 [17] = test: Cytotoxicity against human MCF7 cells assessed as reduction in cell viability measured after 48 to 72 hrs by MTT assay; type: cell-based; method in brief: as §5
A549 = test: Antitumour activity against human A549 cells assessed as cell growth inhibition measured after 72 hrs by SRB assay; type: functional, cell-based; settings: A549, 72 h; method in brief: as §4
MCF7 [18] = test: Inhibition of epithelial-mesenchymal transition in human MCF7 cells assessed as decrease in N-cadherin expression level at 2 to 10 uM after 48 hrs by Western blot analysis; type: functional, cell-based; method in brief: as §2
[19] = Toxicity in nude mouse xenografted with human MCF7 cells assessed as increase in body weight at 22.5 to 45 mg/kg/day, ip administered for 21 days; type: organism-based; settings: in vivo, 504 h; method in brief: as §6
[20] = Hepatotoxicity in nude mouse xenografted with human MCF7 cells assessed as slight increase in serum alanine transaminase level at 22.5 to 45 mg/kg/day, ip administered for 21 days by biochemical automatic analyzer; type: toxicity, organism-based; settings: in vivo, 504 h
MCF7 [21] = test: Inhibition of epithelial-mesenchymal transition in human MCF7 cells assessed as decrease in vimentin expression level at 2 to 10 uM after 48 hrs by Western blot analysis; type: functional, cell-based; method in brief: as §2
Chorioallantoic membrane = test: Antiangiogenic activity in chicken chorioallantoic membrane assessed as reduction in neovascularization at 50 ug/ml measured after 72 hrs by CAM assay; type: functional; settings: Gallus gallus
Method in brief: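 Fertilized chicken eggs incubated 6 days at 37 °C; shell windowed and CAM treated (compounds and controls at […] as printed; saline vehicle control). Eggs re-incubated humidified; membranes fixed and harvested after 72 h. Angiogenesis scored by counting blood vessels and imaging neovascular zones; ten eggs per group.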

HET-1A = test: Cytotoxicity against human HET-1A cells assessed as reduction in cell viability measured after 48 to 72 hrs by MTT assay; type: cell-based; method in brief: as §5

Chain of Focal adhesion kinase 1 (Homo sapiens) (Q05397 2-1052 limits assumed): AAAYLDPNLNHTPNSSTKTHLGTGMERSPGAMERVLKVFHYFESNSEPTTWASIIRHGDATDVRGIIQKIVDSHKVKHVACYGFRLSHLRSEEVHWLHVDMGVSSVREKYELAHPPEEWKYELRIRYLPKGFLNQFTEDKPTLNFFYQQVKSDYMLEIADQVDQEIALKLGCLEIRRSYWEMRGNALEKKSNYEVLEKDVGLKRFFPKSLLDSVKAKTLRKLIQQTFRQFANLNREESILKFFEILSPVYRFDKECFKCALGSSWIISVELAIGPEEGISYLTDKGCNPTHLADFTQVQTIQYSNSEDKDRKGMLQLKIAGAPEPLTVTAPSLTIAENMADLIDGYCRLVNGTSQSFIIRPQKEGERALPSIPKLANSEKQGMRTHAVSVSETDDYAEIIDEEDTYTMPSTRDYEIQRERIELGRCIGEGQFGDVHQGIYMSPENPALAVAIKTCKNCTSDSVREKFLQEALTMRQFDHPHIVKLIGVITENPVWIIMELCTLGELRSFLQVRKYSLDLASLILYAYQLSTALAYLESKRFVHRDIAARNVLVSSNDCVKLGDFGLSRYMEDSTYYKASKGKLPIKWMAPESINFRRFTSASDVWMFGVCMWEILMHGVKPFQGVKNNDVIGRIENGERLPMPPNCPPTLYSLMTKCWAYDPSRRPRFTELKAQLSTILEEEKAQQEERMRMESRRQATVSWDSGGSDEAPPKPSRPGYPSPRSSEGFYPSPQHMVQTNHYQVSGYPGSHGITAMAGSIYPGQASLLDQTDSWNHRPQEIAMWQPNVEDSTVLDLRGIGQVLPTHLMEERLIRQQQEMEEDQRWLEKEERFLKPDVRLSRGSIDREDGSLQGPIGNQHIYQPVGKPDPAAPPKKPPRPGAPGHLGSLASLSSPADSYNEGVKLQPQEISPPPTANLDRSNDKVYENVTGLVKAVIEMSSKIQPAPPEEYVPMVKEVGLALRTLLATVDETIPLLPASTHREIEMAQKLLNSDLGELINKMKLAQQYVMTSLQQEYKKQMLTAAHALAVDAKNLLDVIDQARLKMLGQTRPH

With `COc1cc2c(cc1O)CC[C@@H]1[C@@H]2CC[C@]2(C)C(=O)/C(=C/c3ccc(Cl)cc3)C[C@@H]12` the inhibition (HUVEC [1]) was “Active”, the inhibition (MCF7 [2]) was “Active” and the Activity (MCF7 [3]) was “Active”. For the same compound, the IC50 (MGC-803 [4]) was 14.9 µM, the Activity (MGC-803 [5]) was “Toxic” and the Activity (HUVEC [6]) was “Toxic”. The IC50 (SMMC-7721) was 4.3 µM, the Activity (HUVEC [7]) was “Active” and the Activity (HUVEC [8]) was “Active”. The Activity [9] was “Toxic”, the Activity [10] was “Toxic” and the Activity [11] was “Non-Toxic”. For the same compound, the Activity [12] was “Toxic”, the Activity (PC-3) was “Toxic” and the Activity [13] was “Non-Toxic”. The IC50 (HEK293) was > 100 µM, the solubility [14] was “Soluble” and the inhibition [15] was “Active”. For the same compound, the inhibition (MCF7 [16]) was “Active”, the IC50 (MCF7 [17]) was 77 µM and the IC50 (A549) was 23.2 µM. The inhibition (MCF7 [18]) was “Active”, the Activity [19] was “Non-Toxic” and the Activity [20] was “Toxic”. The inhibition (MCF7 [21]) was “Active”, the inhibition (Chorioallantoic membrane) was “Active” and the IC50 (HET-1A) was > 100 µM.
